Assay results of several laboratories.
Compare with care: the assays were run in different laboratories.
Organism: Severe acute respiratory syndrome coronavirus 2

| Structure (SMILES) | assay | system | conditions | inhibition [%] |
| --- | --- | --- | --- | --- |
| CCc1ccc(NC(=O)c2cc3c(=O)n4ccccc4nc3n2C)cc1 | viral replication | Vero | 0.1 µM | 51.5 |
| NS(=O)(=O)c1ccc(N2N=C(C(F)(F)F)CC2c2c[nH]c3cc(Cl)ccc23)cc1 (stereo not shown) | viral replication, inhibitor | Vero C1008 | 1 µM | 40.9 |
| Cn1c(C(=O)Nc2ccc3c(c2)OCCO3)cc2c(=O)n3ccccc3nc21 | viral replication | Vero | 1 µM | 74.7 |
| Oc1c(I)cc(Cl)c2cccnc12 | viral replication, inhibitor | Vero C1008 | 30 µM | 91.8 |
| O=C(O[C@@H]1Cc2c(O)cc(O)cc2O[C@@H]1c1cc(O)c(O)c(O)c1)c1cc(O)c(O)c(O)c1 | cytopathic effect, inhibitor | Vero C1008 | 6.25 µM | 0 |
| CC(=O)c1cccc(NC(=O)c2cc3c(=O)n4ccccc4nc3n2C)c1 | viral replication | Vero | 10 nM | 43.8 |
| C[C@@H]1O[C@@H](OC[C@H]2O[C@@H](Oc3c(-c4ccc(OCCO)c(OCCO)c4)oc4cc(OCCO)cc(O)c4c3=O)[C@H](O)[C@@H](O)[C@@H]2O)[C@H](O)[C@H](O)[C@H]1O | viral replication | Vero C1008 | 50 µM | 3 |
| CC(C)=CCc1c(O)ccc(C(=O)/C=C/c2ccc(O)cc2)c1O | cytopathic effect | Vero C1008 | 25 µM | 0 |
| COCC(=O)Nc1c(I)c(C(=O)NCC(O)CO)c(I)c(C(=O)N(C)CC(O)CO)c1I (stereo not shown) | viral replication | Vero C1008 | 50 µM | 2 |
| CCC(CC)COC(=O)[C@H](C)N[P@](=O)(OC[C@H]1O[C@@](C#N)(c2ccc3c(N)ncnn23)[C@H](O)[C@@H]1O)Oc1ccccc1 | viral replication, inhibitor | Vero C1008 | 0.8 µM | 20 |
| COc1cc(-c2cc3c(c(=O)o2)C[C@]2(O)[C@@]4(C)C(=O)C=CC(C)(C)[C@]4(O)CC[C@@]2(C)O3)cc(OC)c1OC | viral replication, inhibitor | Calu-3 | 50 µM | 101 |
| O=c1[nH]c(=O)n([C@@H]2O[C@H](CO)[C@@H](O)[C@@H]2O)cc1/C=C/Br | viral replication, inhibitor | Vero C1008 | 1 µM | 52.6 |
| O=C(Nc1ccccc1F)c1cc2c(=O)n3ccccc3nc2n1Cc1ccccc1 | viral replication | Vero | 1 µM | 92.3 |
| CC1=C(C/C=C(\C)CC/C=C(\C)Cc2ccc(F)c3ccccc23)C(=O)c2ccccc2C1=O | viral replication, inhibitor | VeroE6/TMPRSS2 | 100 µM, 72 h | 43 |
| Oc1c(Cl)cc(Cl)c2cccnc12 | viral replication, inhibitor | Vero C1008 | 30 µM | 89.8 |
| COc1cc(F)cc2c1-c1ccc(F)cc1C21NC(=O)NC1=O (stereo not shown) | viral replication, inhibitor | Vero C1008 | 1 µM | 52 |
| COc1ccc(C[C@@H]2c3cc(Oc4cc(C[C@@H]5c6cc(O)c(OC)cc6CCN5C)ccc4O)c(OC)cc3CCN2C)cc1 | cytopathic effect | Vero C1008 | 3.125 µM | 0 |

| Structure (SMILES) | assay | system | conditions | inhibition [%] |
| --- | --- | --- | --- | --- |
| CC[C@H](C)[C@@H]1NC(=O)[C@@H](C)NC(=O)[C@H](C(C)C)NC(=O)C[C@H](/C=C/c2ccccc2)OC(=O)[C@H](C(C)C)NC1=O | viral replication, inhibitor | Calu-3 | 50 µM | 3.01 |
| O=C(O)C1=CC(=C(c2ccc(O)c(C(=O)O)c2)c2ccc(O)c(C(=O)O)c2)C=CC1=O | viral replication | Vero C1008 | 50 µM | 80 |
| Br.CN=c1nc(-c2ccc(OC)c(OC)c2)n(-c2ccc(F)cc2)s1 | viral replication, inhibitor, qPCR | Vero C1008 | 50 µM, 24 h | 35.6 |
| CCOC(=O)c1ccc(C#Cc2ccc3c(c2)C(C)(C)CCS3)nc1 | viral replication, inhibitor | Vero C1008 | 1 µM | 49.9 |
| O=C(/C=C/c1ccc(O)c(O)c1/C=C/c1ccc(O)c(O)c1)O[C@H](Cc1ccc(O)c(O)c1)C(=O)O | cytopathic effect, inhibitor | Vero C1008 | 3.125 µM | 0 |
| CC1=C(/C=C/C(C)=C/C=C/C(C)=C/C(=O)O)C(C)(C)CCC1 | viral replication, inhibitor | Vero C1008 | 1 µM | 42.1 |
| Cc1cc(O)c(C=O)c2c1C(=O)Oc1c(cc3c(c1C)C(=O)CC(C)(C)O3)O2 | viral replication, inhibitor | Calu-3 | 50 µM | 99.5 |
| Cn1c(C(=O)Nc2ccc(Cl)cc2)cc2c(=O)n3ccccc3nc21 | viral replication | Vero | 0.1 µM | 37.7 |
| C[C@@H]1O[C@@H](O[C@H]2[C@H](O[C@H]3CC[C@]4(C)[C@H]5CC=C6[C@@H]7CC(C)(C)CC[C@]7(C(=O)OCc7ccccc7)CC[C@@]6(C)[C@]5(C)CC[C@H]4C3(C)C)O[C@H](CO)[C@@H](O[C@@H]3O[C@@H](C)[C@H](O)[C@@H](O)[C@H]3O)[C@@H]2O)[C@H](O)[C@H](O)[C@H]1O | viral replication | 293T/ACE2 | 20 µM | 83.6 |
| COC(=O)C[C@@H]1OO[C@@](C)(/C(C)=C/C=C/Cc2ccccc2)C[C@H]1C | viral replication, inhibitor | Calu-3 | 50 µM | 4.15 |
| Cc1cccn2c(=O)c3cc(C(=O)Nc4ccc(N(C)C)cc4)n(C)c3nc12 | viral replication | Vero | 1 nM | 2.51 |
| C=C[C@@](C)(/C=C/c1ccc(O)cc1)CCC=C(C)C | cytopathic effect | Vero C1008 | 50 µM | 0 |
| O=C(NCCN1CCCC1)c1cc(-c2ccc(CN3CCOCC3)cc2)nc2ccc(F)cc12 | viral replication, inhibitor | Vero C1008 | 1 µM | 45.8 |
| OC[C@H]1O[C@@H](O[C@@H]2[C@@H](CO)OC(O)(CO)[C@H]2O)[C@H](O)[C@@H](O)[C@H]1O (mixture of isomers) | viral replication | Vero C1008 | 50 µM | 3 |
| Cc1ccc(NC(=O)c2cc3c(=O)n4cccc(C)c4nc3n2C)cc1Cl | viral replication | Vero | 1 µM | 87.3 |
| C=C(C)[C@]12C[C@@H](C)[C@@]34O[C@](Cc5ccccc5)(O[C@@H]1[C@@H]3C=C(COC(=O)Cc1ccc(O)c(OC)c1)C[C@]1(O)C(=O)C(C)=C[C@@H]41)O2 | viral replication, inhibitor | Vero C1008 | 1 µM | 53.2 |
| CC1=C(C/C=C(\C)CC/C=C(\C)Cc2ccc(F)cc2)C(=O)c2ccccc2C1=O | viral replication, inhibitor | VeroE6/TMPRSS2 | 100 µM, 72 h | 45 |
